Tested on: calf thymus double-stranded DNA (dsDNA)
Experiment: Thermal transition of DNA
Format: binding
Conditions: 15 μM compound, calf thymus dsDNA 6 μg/ml, pH 7.0
In short: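 Calf thymus dsDNA (6 μg/ml) in 0.1 M sodium phosphate pH 7.0 with 1% DMSO was tested with or without test compound, with ethidium bromide as intercalator control. Samples were equilibrated at 78 °C for 10 min, then raised 1 °C every 2 min. Absorbance was recorded on a spectrophotometer with a thermoelectric cell holder, and compound-only absorbance was subtracted to give Tm.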

CC[n+]1c(-c2ccccc2)c2cc(N)ccc2c2ccc(N)cc21 [ethidium bromide, reference compound]
effect on melting temperature (Tm) / thermal transition of dsDNA: clear shift of thermal transition
